Measured values as given in ChEMBL document CHEMBL4689842, “EUbOPEN Chemogenomics Library wave 1” (2021).

Test system: Fibroblast
Assay: Multiplex assay against human fibroblast
Assay type: toxicity, cell-based
How it was run: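 With compound added, live cells were imaged on a CQ1 microscope at 37°C and 5% CO2; staining with Hoechst33342, BioTracker Green Microtubule Cytoskeleton Dye, MitoTracker Red and Annexin V Alexa Fluor 680 had been done at seeding. The CellPathfinder machine-learning gating scheme split cells into Hoechst high-intensity objects or normal cells, normal cells into healthy, pyknosed or fragmented nuclei, and pyknosed cells into mitotic or apoptotic. The tubulin, mitochondrial-mass and membrane-permeability phenotypes are per cents of healthy-nucleus cells.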

[1] = 12 h, 1 µM, compound concentration 1 uM, replicate 1
[2] = 12 h, 1 µM, compound concentration 1 uM, replicate 2
[3] = 12 h, 10 µM, compound concentration 10 uM, replicate 1
[4] = 12 h, 10 µM, compound concentration 10 uM, replicate 2
[5] = 24 h, 1 µM, compound concentration 1 uM, replicate 1
[6] = 24 h, 1 µM, compound concentration 1 uM, replicate 2
[7] = 24 h, 10 µM, compound concentration 10 uM, replicate 1
[8] = 24 h, 10 µM, compound concentration 10 uM, replicate 2
[9] = 48 h, 1 µM, compound concentration 1 uM, replicate 1
[10] = 48 h, 1 µM, compound concentration 1 uM, replicate 2
[11] = 48 h, 10 µM, compound concentration 10 uM, replicate 1
[12] = 48 h, 10 µM, compound concentration 10 uM, replicate 2

## CNc1cc(Oc2cc(C(=O)Nc3cc(N4CCN(C)CC4)cc(C(F)(F)F)c3)ccc2C)ncn1
[1]
  Population Apoptotic (%): 61%
  Population Fragmented Nuclei (%): 31%
  Population Healthy Nuclei (%): 39%
  Population Hoechst High Intensity Objects (%): 9%
  Population Membrane Permeable-Phenotype (%): 25%
  Population Mitochondria Different-Phenotype (%): 17%
  Population Mitotic Cells (%): 38%
  Population Normal (%): 90%
  Population Pyknosed Nuclei (%): 29%
  Population Tubulin-Different-Phenotype (%): 53%
  Total Cell Count: 147
[2]
  Population Apoptotic (%): 54%
  Population Fragmented Nuclei (%): 10%
  Population Healthy Nuclei (%): 73%
  Population Hoechst High Intensity Objects (%): 2%
  Population Membrane Permeable-Phenotype (%): 10%
  Population Mitochondria Different-Phenotype (%): 60%
  Population Mitotic Cells (%): 45%
  Population Normal (%): 97%
  Population Pyknosed Nuclei (%): 16%
  Population Tubulin-Different-Phenotype (%): 52%
  Total Cell Count: 56
[3]
  Population Apoptotic (%): 54%
  Population Fragmented Nuclei (%): 27%
  Population Healthy Nuclei (%): 26%
  Population Hoechst High Intensity Objects (%): 18%
  Population Membrane Permeable-Phenotype (%): 37%
  Population Mitochondria Different-Phenotype (%): 45%
  Population Mitotic Cells (%): 45%
  Population Normal (%): 81%
  Population Pyknosed Nuclei (%): 46%
  Population Tubulin-Different-Phenotype (%): 65%
  Total Cell Count: 186
[4]
  Population Apoptotic (%): 73%
  Population Fragmented Nuclei (%): 24%
  Population Healthy Nuclei (%): 13%
  Population Hoechst High Intensity Objects (%): 33%
  Population Membrane Permeable-Phenotype (%): 58%
  Population Mitochondria Different-Phenotype (%): 66%
  Population Mitotic Cells (%): 26%
  Population Normal (%): 66%
  Population Pyknosed Nuclei (%): 61%
  Population Tubulin-Different-Phenotype (%): 66%
  Total Cell Count: 70
[5]
  Population Apoptotic (%): 61%
  Population Fragmented Nuclei (%): 30%
  Population Healthy Nuclei (%): 38%
  Population Hoechst High Intensity Objects (%): 11%
  Population Membrane Permeable-Phenotype (%): 16%
  Population Mitochondria Different-Phenotype (%): 10%
  Population Mitotic Cells (%): 38%
  Population Normal (%): 88%
  Population Pyknosed Nuclei (%): 30%
  Population Tubulin-Different-Phenotype (%): 71%
  Total Cell Count: 163
[6]
  Population Apoptotic (%): 50%
  Population Fragmented Nuclei (%): 16%
  Population Healthy Nuclei (%): 63%
  Population Hoechst High Intensity Objects (%): 6%
  Population Membrane Permeable-Phenotype (%): 13%
  Population Mitochondria Different-Phenotype (%): 68%
  Population Mitotic Cells (%): 50%
  Population Normal (%): 93%
  Population Pyknosed Nuclei (%): 19%
  Population Tubulin-Different-Phenotype (%): 51%
  Total Cell Count: 58
[7]
  Population Apoptotic (%): 80%
  Population Fragmented Nuclei (%): 34%
  Population Healthy Nuclei (%): 19%
  Population Hoechst High Intensity Objects (%): 18%
  Population Membrane Permeable-Phenotype (%): 15%
  Population Mitochondria Different-Phenotype (%): 57%
  Population Mitotic Cells (%): 19%
  Population Normal (%): 81%
  Population Pyknosed Nuclei (%): 45%
  Population Tubulin-Different-Phenotype (%): 76%
  Total Cell Count: 163
[8]
  Population Apoptotic (%): 76%
  Population Fragmented Nuclei (%): 16%
  Population Healthy Nuclei (%): 23%
  Population Hoechst High Intensity Objects (%): 48%
  Population Membrane Permeable-Phenotype (%): 80%
  Population Mitochondria Different-Phenotype (%): 80%
  Population Mitotic Cells (%): 23%
  Population Normal (%): 51%
  Population Pyknosed Nuclei (%): 60%
  Population Tubulin-Different-Phenotype (%): 80%
  Total Cell Count: 76
[9]
  Population Apoptotic (%): 84%
  Population Fragmented Nuclei (%): 37%
  Population Healthy Nuclei (%): 43%
  Population Hoechst High Intensity Objects (%): 15%
  Population Membrane Permeable-Phenotype (%): 12%
  Population Mitochondria Different-Phenotype (%): 10%
  Population Mitotic Cells (%): 16%
  Population Normal (%): 84%
  Population Pyknosed Nuclei (%): 19%
  Population Tubulin-Different-Phenotype (%): 65%
  Total Cell Count: 150
[10]
  Population Apoptotic (%): 60%
  Population Fragmented Nuclei (%): 43%
  Population Healthy Nuclei (%): 52%
  Population Hoechst High Intensity Objects (%): 23%
  Population Mitochondria Different-Phenotype (%): 3%
  Population Mitotic Cells (%): 40%
  Population Normal (%): 76%
  Population Pyknosed Nuclei (%): 4%
  Population Tubulin-Different-Phenotype (%): 49%
  Total Cell Count: 158
[11]
  Population Apoptotic (%): 75%
  Population Fragmented Nuclei (%): 59%
  Population Healthy Nuclei (%): 10%
  Population Hoechst High Intensity Objects (%): 30%
  Population Membrane Permeable-Phenotype (%): 36%
  Population Mitochondria Different-Phenotype (%): 54%
  Population Mitotic Cells (%): 24%
  Population Normal (%): 69%
  Population Pyknosed Nuclei (%): 30%
  Population Tubulin-Different-Phenotype (%): 72%
  Total Cell Count: 155
[12]
  Population Apoptotic (%): 100%
  Population Fragmented Nuclei (%): 84%
  Population Healthy Nuclei (%): 11%
  Population Hoechst High Intensity Objects (%): 34%
  Population Membrane Permeable-Phenotype (%): 20%
  Population Mitochondria Different-Phenotype (%): 80%
  Population Mitotic Cells (%): 0%
  Population Normal (%): 65%
  Population Pyknosed Nuclei (%): 4%
  Population Tubulin-Different-Phenotype (%): 80%
  Total Cell Count: 67
